According to ChEMBL document CHEMBL3596136, “Design, synthesis and biological evaluation of paralleled Aza resveratrol-chalcone compounds as potential anti-inflammatory agents for the treatment of acute lung injury” (Bioorg Med Chem Lett, 2015):
Active and inactive are the calls of the source. The calls are words filed in the database; no cut-off is given here.

Columns and labels:
RAW264.7 [1] = assay: Anti-inflammatory activity in mouse RAW264.7 cells assessed as inhibition of LPS-induced IL6 production at 10 mM pre-incubated for 10 mins before LPS stimulation for 24 hrs by ELISA method; assay type: functional, cell-based; details: in the assay text read “pre-incubated for 30 mins” for “pre-incubated for 10 mins”
Summary of the method: (§1)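 RAW 264.7 macrophages pretreated with compound for 30 min, then stimulated with LPS for 24 h. TNF-α and IL-6 in culture medium measured by ELISA and normalized to total protein. Expressed as percent of LPS group; mean ± SEM of 3 independent experiments.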

RAW264.7 [2] = assay: Anti-inflammatory activity in mouse RAW264.7 cells assessed as inhibition of LPS-induced IL6 production pre-incubated for 30 mins before LPS stimulation for 24 hrs by ELISA method
[3] = Toxicity against human HL7702 cells assessed as reduction in cell survival at 10 uM incubated for 24 hrs by MTT assay; assay type: cell-based; details: l02, 24 h
Summary of the method: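 HL-7702 normal hepatic cells treated at 10 µM for 24 h. Viability measured by MTT.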

RAW264.7 [4] = assay: Anti-inflammatory activity in mouse RAW264.7 cells assessed as inhibition of LPS-induced IL6 production pre-incubated for 10 mins before LPS stimulation for 24 hrs by ELISA method; assay type: functional, cell-based; details: in the assay text read “pre-incubated for 30 mins” for “pre-incubated for 10 mins”
Summary of the method: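 RAW 264.7 macrophages pretreated for 30 min at 1, 2.5, 5 and 10 µM, then given LPS (0.5 µg/mL) for 24 h. IL-6 in medium measured by ELISA, normalized to total protein, and expressed as percent of LPS. Concentration-response used for IC50; 3 independent experiments.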

RAW264.7 [5] = assay: Anti-inflammatory activity in mouse RAW264.7 cells assessed as inhibition of LPS-induced TNFalpha production at 10 mM pre-incubated for 10 mins before LPS stimulation for 24 hrs by ELISA method; assay type: functional, cell-based; details: in the assay text read “pre-incubated for 30 mins” for “pre-incubated for 10 mins”; summary of the method: as §1
Mus musculus [6] = assay: Anti-inflammatory activity in C57BL/6 mouse model of LPS-induced acute lung injury assessed as reduction in TNFalpha level in bronchoalveolar lavage fluid at 20 mg/kg for 1 week dosed before LPS instillation for 6 hrs; assay type: functional, organism-based
Summary of the method: (§2)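 LPS-induced ALI in mice. Pretreatment at 20 mg/kg for one week, then intratracheal LPS (5 mg/kg). Animals killed 6 h later. BALF and serum collected and TNF-α measured in each.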

Mus musculus [7] = assay: Anti-inflammatory activity in C57BL/6 mouse model of LPS-induced acute lung injury assessed as reduction in lung CD68-stained macrophages level at 20 mg/kg for 1 week dosed before LPS instillation for 6 hrs by immunohistochemistry method; assay type: functional, organism-based
Summary of the method: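 Lung sections from mice killed 6 h after intratracheal LPS, with or without pretreatment. Macrophages detected by immunohistochemistry for the marker CD68.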

BEAS-2B [8] = assay: Anti-inflammatory activity in human BEAS2B cells assessed as LPS-induced IL33 mRNA expression incubated for 6 hrs by RT-qPCR method; assay type: functional, cell-based
Summary of the method: (§3)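 Beas-2B cells exposed to LPS (1.0 µg/mL) for 6 h, with or without compound. IL-1β, IL-6, IL-33 and TNF-α mRNA quantified by RT-qPCR. Results expressed as percent of LPS control.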

Mus musculus [9] = assay: Anti-inflammatory activity in C57BL/6 mouse model of LPS-induced acute lung injury assessed as reduction in lung wet/dryweight ratio at 20 mg/kg for 1 week dosed before LPS instillation for 6 hrs; assay type: functional, organism-based
Summary of the method: (§4)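 ALI model in mice: one-week pretreatment at 20 mg/kg, then intratracheal LPS instillation (5 mg/kg). After 6 h, animals anaesthetized and killed. Lung wet/dry weight ratio determined. Total cell count and total protein concentration measured in bronchoalveolar lavage fluid.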

Mus musculus [10] = assay: Anti-inflammatory activity in C57BL/6 mouse model of LPS-induced acute lung injury assessed as reduction in protein level in bronchoalveolar lavage fluid at 20 mg/kg for 1 week dosed before LPS instillation for 6 hrs by BCA protein assay; assay type: functional, organism-based; summary of the method: as §4
Mus musculus [11] = assay: Anti-inflammatory activity in C57BL/6 mouse model of LPS-induced acute lung injury assessed as reduction in serum TNFalpha level at 20 mg/kg for 1 week dosed before LPS instillation for 6 hrs; assay type: functional, organism-based; summary of the method: as §2
BEAS-2B [12] = assay: Anti-inflammatory activity in human BEAS2B cells assessed as LPS-induced TNFalpha mRNA expression incubated for 6 hrs by RT-qPCR method; assay type: functional, cell-based; summary of the method: as §3
Mus musculus [13] = assay: Anti-inflammatory activity in C57BL/6 mouse model of LPS-induced acute lung injury assessed as reduction in total cel count at 20 mg/kg for 1 week dosed before LPS instillation for 6 hrs; assay type: functional, organism-based; summary of the method: as §4
Mus musculus [14] = species: Mus musculus; assay: Anti-inflammatory activity in C57BL/6 mouse model of LPS-induced acute lung injury assessed as reduction in lung airspace inflammation […] by hematoxylin and eosin staining method; assay type: functional, organism-based
Summary of the method: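 Lung tissue taken 6 h after tracheal LPS instillation (5 mg/kg) in mice given or not given treatment. Sections stained with hematoxylin and eosin and examined by light microscopy for inflammatory cell infiltration, interstitial edema and alveolar septal thickening.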

BEAS-2B [15] = assay: Anti-inflammatory activity in human BEAS2B cells assessed as LPS-induced IL6 mRNA expression incubated for 6 hrs by RT-qPCR method; assay type: functional, cell-based; summary of the method: as §3
BEAS-2B [16] = assay: Anti-inflammatory activity in human BEAS2B cells assessed as LPS-induced IL-1beta mRNA expression incubated for 6 hrs by RT-qPCR method; assay type: functional, cell-based; summary of the method: as §3

COc1ccc(C(=O)/C=C/c2cc(OC)c(OC)c(OC)c2)cc1/N=C/c1ccc(Cl)cc1Cl
inhibition (RAW264.7 [1]): Active

COc1ccc(C(=O)/C=C/c2cc(OC)c(OC)c(OC)c2)cc1/N=C/c1cc2c(cc1Br)OCO2
inhibition (RAW264.7 [1]): Active

COc1ccc(C(=O)/C=C/c2ccc(OC)c(OC)c2)cc1/N=C/c1cccc(OC)c1O
inhibition (RAW264.7 [1]): Active

COc1ccc(C(=O)/C=C/c2cc(OC)c(OC)c(OC)c2)cc1/N=C/c1ccccc1O
IC50 (RAW264.7 [2]): 3.6 µM | Activity [3]: Non-toxic | inhibition (RAW264.7 [1]): Active | inhibition (RAW264.7 [4]): Dose-dependent effect

COc1ccc(C(=O)/C=C/c2ccc(C(F)(F)F)cc2)cc1/N=C/c1cccc(OC)c1O
inhibition (RAW264.7 [5]): Active | inhibition (RAW264.7 [1]): Active

COc1cc(OC)c(/C=C/C(=O)c2ccc(OC)c(/N=C/c3cccc(OC)c3O)c2)c(OC)c1
inhibition (RAW264.7 [1]): Active

COc1ccc(C(=O)/C=C/c2ccc3ccccc3c2)cc1/N=C/c1cccc(OC)c1O
inhibition (RAW264.7 [1]): Active

COc1ccc(C(=O)/C=C/c2cc(OC)c(OC)c(OC)c2)cc1/N=C/c1ccccc1Br
IC50 (RAW264.7 [2]): 4.8 µM | Activity [3]: Non-toxic | inhibition (RAW264.7 [5]): Active | inhibition (RAW264.7 [1]): Active | inhibition (RAW264.7 [4]): Dose-dependent effect

COc1ccc(C(=O)/C=C/c2ccccc2Br)cc1/N=C/c1cccc(OC)c1O
inhibition (RAW264.7 [5]): Active | inhibition (RAW264.7 [1]): Active

COc1ccc(C(=O)/C=C/c2cc(OC)c(OC)c(OC)c2)cc1/N=C/c1ccc(O)cc1O
inhibition (RAW264.7 [1]): Active

COc1ccccc1/C=C/C(=O)c1ccc(OC)c(/N=C/c2cccc(OC)c2O)c1
inhibition (RAW264.7 [5]): Active | inhibition (RAW264.7 [1]): Active

COc1ccc(C(=O)/C=C/c2cc(OC)c(OC)c(OC)c2)cc1/N=C/c1ccc(O)c(Br)c1
IC50 (RAW264.7 [2]): 3.6 µM | Activity [3]: Non-toxic | inhibition (RAW264.7 [5]): Active | inhibition (RAW264.7 [1]): Active | inhibition (RAW264.7 [4]): Dose-dependent effect

CCN(CC)c1ccc(/C=N/c2cc(C(=O)/C=C/c3cc(OC)c(OC)c(OC)c3)ccc2OC)c(O)c1
inhibition (RAW264.7 [1]): Active

COc1ccc(Br)c(/C=N/c2cc(C(=O)/C=C/c3cc(OC)c(OC)c(OC)c3)ccc2OC)c1
inhibition (RAW264.7 [1]): Active

COc1ccc(C(=O)/C=C/c2cc(OC)c(OC)c(OC)c2)cc1/N=C/c1cccc(OC)c1O
Activity [3]: Non-toxic | inhibition (RAW264.7 [5]): Active | inhibition (RAW264.7 [1]): Active | IC50 (RAW264.7 [4]): 2.8 µM | inhibition (RAW264.7 [4]): Dose-dependent effect

COc1ccc(C(=O)/C=C/c2ccccc2C(F)(F)F)cc1/N=C/c1cccc(OC)c1O
inhibition (RAW264.7 [5]): Active | inhibition (RAW264.7 [1]): Active

COc1ccc(C(=O)/C=C/c2cc(OC)c(OC)c(OC)c2)cc1/N=C/c1cccc(O)c1O
inhibition (Mus musculus [6]): Active | inhibition (Mus musculus [7]): Active | IC50 (RAW264.7 [2]): 1.8 µM | inhibition (BEAS-2B [8]): Active | inhibition (Mus musculus [9]): Active | inhibition (Mus musculus [10]): Active | inhibition (Mus musculus [11]): Active | Activity [3]: Non-toxic | inhibition (RAW264.7 [5]): Active | inhibition (BEAS-2B [12]): Active | inhibition (Mus musculus [13]): Active | inhibition (Mus musculus [14]): Active | inhibition (RAW264.7 [1]): Active | inhibition (RAW264.7 [4]): Dose-dependent effect | inhibition (BEAS-2B [15]): Active | inhibition (BEAS-2B [16]): Active

COc1ccc(C(=O)/C=C/c2cccc(Br)c2)cc1/N=C/c1cccc(OC)c1O
inhibition (RAW264.7 [5]): Active | inhibition (RAW264.7 [1]): Active

COc1ccc(C(=O)/C=C/c2ccc(Br)cc2)cc1/N=C/c1cccc(OC)c1O
inhibition (RAW264.7 [5]): Active | inhibition (RAW264.7 [1]): Active

Oc1ccc(/C=C/c2cc(O)cc(O)c2)cc1
inhibition (Mus musculus [7]): Active | inhibition (Mus musculus [11]): Active | inhibition (RAW264.7 [5]): Active | inhibition (RAW264.7 [1]): Active
